The source of these data is ChEMBL document CHEMBL1137397, “Identification of selective, nonpeptidic nitrile inhibitors of cathepsin s using the substrate activity screening method” (J Med Chem, 2006).

Conditions in all cases: Homo sapiens
Substrate in data set [1]: CCCC[C@@H](C(=O)Nc1ccc2c(C)c(CC(=O)O)c(=O)oc2c1)n1cc([C@@](C)(NC(=O)c2ccccc2)C(C)C)nn1
Nature of the data set: (§1) Binding affinity to cathepsin S. The essentials:
(§2)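 Cathepsin S at 0.6 nM in pH 6.1 100 mM sodium phosphate with 100 mM NaCl, 1 mM DTT, 1 mM EDTA and 0.001% Tween-20. Enzyme preincubated 5 min at 37 °C with five inhibitor concentrations (10-90% inhibition), in duplicate. Cbz-Leu-Arg-AMC added at 5 and 2.5 µM, then AMC read (ex 355/em 450 nm) over 5 min. Ki by Dixon method.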

Substrate in data set [2]: CCCC[C@@H](C(=O)Nc1ccc2c(C)c(CC(=O)O)c(=O)oc2c1)n1cc([C@@](C)(NC(=O)c2ccccc2)C2CCCCC2)nn1
Described as §1. Summed up: as §2

Substrate in data set [3]: CCCC[C@@H](C(=O)Nc1ccc2c(C)c(CC(=O)O)c(=O)oc2c1)n1cc([C@@](C)(NC(=O)c2ccsc2)C(C)C)nn1
The data set is described as §1. Summed up:
as §2

Substrate in data set [4]: CCCC[C@@H](C(=O)Nc1ccc2c(C)c(CC(=O)O)c(=O)oc2c1)n1cc([C@@](C)(NC(=O)c2ccsc2)C2CCC(C)CC2)nn1
Described as §1. Summed up: as §2

Substrate in data set [5]: CCCC[C@@H](C(=O)Nc1ccc2c(C)c(CC(=O)O)c(=O)oc2c1)n1cc([C@@](C)(NC(=O)c2ccsc2)C2CCCCC2)nn1
The description is as §1. Summed up:
as §2

B1: Cathepsin S (Homo sapiens), P25774 (protein)
chain: MKRLVCVLLVCSSAVAQLHKDPTLDHHWHLWKKTYGKQYKEKNEEAVRRLIWEKNLKFVMLHNLEHSMGMHSYDLGMNHLGDMTSEEVMSLMSSLRVPSQWQRNITYKSNPNRILPDSVDWREKGCVTEVKYQGSCGACWAFSAVGALEAQLKLKTGKLVSLSAQNLVDCSTEKYGNKGCNGGFMTTAFQYIIDNKGIDSDASYPYKAMDQKCQYDSKYRAATCSKYTELPYGREDVLKEAVANKGPVSVGVDARHPSFFLYRSGVYYEPSCTQNVNHGVLVVGYGDLNGKEYWLVKNSWGHNFGEEGYIRMARNKGNHCGIASFPSYPEI
The term Km denotes the substrate concentration at which the rate is half of its maximum. For B1, the Km turned out to be 410 µM in data set [1]; 57 µM in data set [2]; 300 µM in data set [3]; 17 µM in data set [4]; 13 µM in data set [5].
